Common to all, as to assay type: functional
Assay [1] concerns Radical scavenging activity. The assay can be described thus: Antioxidant activity assessed as DPPH radical scavenging activity at 50 uM/L after 2 hrs. Summed up:
(§1)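 DPPH radical scavenging read as absorbance at 517 nm. %RSA = [(A_DPPH − A_S)/A_DPPH] × 100, where A_S is absorbance with compound added at a given level and A_DPPH is absorbance of DPPH solution alone. Mean of three independent samples per compound.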
In general terms: The DPPH test is a chemical assay of radical scavenging.

The test system of assay [2] is Radical scavenging activity. The assay can be described thus: Antioxidant activity assessed as DPPH radical scavenging activity at 100 uM/L after 2 hrs. Summed up: as §1
Assay [3] relates to Radical scavenging activity. Put plainly: Antioxidant activity assessed as DPPH radical scavenging activity at 150 uM/L after 2 hrs. Summed up: as §1
In assay [4] the test system is Radical scavenging activity. Put plainly: Antioxidant activity assessed as DPPH radical scavenging activity at 200 uM/L after 2 hrs. Summed up:
as §1

In assay [5] the test system is Radical scavenging activity. The assay can be described thus: Antioxidant activity assessed as DPPH radical scavenging activity at 250 uM/L after 2 hrs. Summed up:
as §1

Assay [6] is described as follows: Antioxidant activity assessed as hydroxyl radical scavenging activity at 20 uM/L after 2 hrs. Summed up:
(§2)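 Hydroxyl radical scavenging by benzoic acid hydroxylation, with OH· generated by Fenton reaction. Sample was mixed with phosphate buffer (pH 7.4, 0.1 mol), then H2O2 solution (10 mmol) was added, and the mixture was incubated at 37 °C for 2 h. Fluorescence of the hydroxylated benzoic acid was read at excitation 305 nm, emission 407 nm.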

A short description of assay [7]: Antioxidant activity assessed as hydroxyl radical scavenging activity at 50 uM/L after 2 hrs. Summed up: as §2
The nature of assay [8]: Antioxidant activity assessed as hydroxyl radical scavenging activity at 100 uM/L after 2 hrs. Summed up: as §2
Assay [9] can be described thus: Antioxidant activity assessed as hydroxyl radical scavenging activity at 150 uM/L after 2 hrs. Summed up: as §2
Assay [10] in a line: Antioxidant activity assessed as hydroxyl radical scavenging activity at 200 uM/L after 2 hrs. Summed up:
as §2

On to `CC1=C2C(=O)Nc3cccc(F)c3C2NC(=S)N1C` (stereo not given), for which the Activity in assay [1] is 3.3%; in assay [2], 8.6%; in assay [3], 12.4%; in [4], 17.4%; in assay [5], 25.4%; in assay [6] it was 70.6%. Besides, the Activity came to 78.8% in [7], 80.2% in assay [8], 81.5% in assay [9] and 83.3% in [10].
In the case of `CCN1C(=O)NC2C(=C1C)C(=O)Nc1cccc(F)c12` (stereo not given), the Activity in assay [1] is 3%; in [2], 4.6%; in assay [3], 6%; in assay [4], 8.7%; in [5], 9.8%; in assay [6], 12.5%. Moreover, the Activity in assay [7] was 58.4%; in assay [8], 72.4%; in [9], 80.2%; in [10] it was 83.1%.
Regarding `CCN1C(=O)NC2C(=C1C)C(=O)Nc1c(Cl)cccc12` (stereo not given), the Activity in [1] came out at 1.9%; in assay [2] it was 2.3%; in [3], 4.3%; in [4] it was 8.1%; in [5], 11.8%; in assay [6] it was 63.8%. For the same molecule, the Activity in assay [7] was found to be 74.1%; in assay [8], 80.6%; in assay [9] it was 84.4%; in assay [10], 86.7%.
On to `CC1=C2C(=O)Nc3ccccc3C2NC(=S)N1C` (stereo not given), for which the Activity is 4% in [1]; 8.2% in [2]; 14.1% in assay [3]; 17.9% in assay [4]; 26.2% in assay [5]; 56.3% in [6]. Also, the Activity in assay [7] is 69.4%; in assay [8], 77.2%; in [9] it was 82.3%; in [10], 88.2%.
Consider `CC1=C2C(=O)Nc3cccc(Cl)c3C2NC(=O)N1C` (stereo not given), for which the Activity in [1] came to 1.5%; in assay [2] it was 2.1%; in assay [3], 5%; in assay [4] it was 5.4%; in assay [5], 7.6%; in [6], 67.1%. The Activity is 72.8% in [7], 80.9% in assay [8], 83.2% in assay [9] and 83.3% in [10].
For `CC1=C2C(=O)Nc3ccccc3C2NC(=O)N1C` (stereo not given), the Activity worked out at 2.5% in [1]; 6.6% in assay [2]; 9.1% in assay [3]; 9.8% in assay [4]; 12% in [5]; 58.4% in assay [6]. Moreover, the Activity in assay [7] is 71.8%; in [8], 80.8%; in [9], 83.7%; in [10], 89.7%.
For the molecule `CCN1C(=O)NC2C(=C1C)C(=O)Nc1ccccc12` (stereo not given), the Activity in [1] came to 3.4%; in assay [2], 4.8%; in [3] it was 6.7%; in assay [4] it was 9.1%; in assay [5] it was 10.5%; in assay [6] it was 58.1%. Moreover, the Activity in [7] was determined as 70.9%; in [8], 81.1%; in [9], 86.5%; in assay [10], 89.1%.
Consider `CC1=C2C(=O)Nc3c(Cl)cccc3C2NC(=O)N1C` (stereo not given), for which the Activity in [1] stood at 3.1%; in assay [2], 5.4%; in [3], 10.2%; in assay [4], 16.2%; in assay [5], 17.4%; in assay [6] it was 66%. The Activity in assay [7] was 77.3%; in assay [8], 82.9%; in assay [9], 87.3%; in assay [10], 89.2%.
In the case of `CC1=C2C(=O)Nc3cc(Cl)ccc3C2NC(=S)N1C` (stereo not given), the Activity in [1] was 9.5%; in assay [2], 11.2%; in assay [3], 17.8%; in [4], 23.8%; in [5], 30.6%; in assay [6], 68.7%. The Activity in assay [7] came out at 76.5%; in assay [8], 87.5%; in assay [9], 88.5%; in assay [10], 90.2%.
Regarding `CC1=C2C(=O)Nc3cccc(Cl)c3C2NC(=S)N1C` (stereo not given), the Activity came out at 7.7% in assay [1]; 8.2% in assay [2]; 9.5% in assay [3]; 15.3% in [4]; 24.9% in [5]; 68% in assay [6]. For the same molecule, the Activity in assay [7] is 82.7%; in assay [8], 87.4%; in [9], 89.8%; in [10] it was 92.3%.

Values taken from ChEMBL document CHEMBL1156682, “Synthesis and antioxidant activity evaluation of new hexahydropyrimido[5,4-c]quinoline-2,5-diones and 2-thioxohexahydropyrimido[5,4-c]quinoline-5-ones obtained by Biginelli reaction in two steps” (Eur J Med Chem, 2008).
